pIC50, pKi: −log10 of the molar value.
Key:
JAK1 = JAK1 (Homo sapiens, UniProt P23458); experiment: biochemical
JAK2 = JAK2 (Homo sapiens, UniProt O60674); experiment: biochemical
Tyk2 = molecular target: T1, Tyk2 (Homo sapiens, UniProt P29597); experiment: biochemical
T1 sequence (P29597 897-1176 limits assumed): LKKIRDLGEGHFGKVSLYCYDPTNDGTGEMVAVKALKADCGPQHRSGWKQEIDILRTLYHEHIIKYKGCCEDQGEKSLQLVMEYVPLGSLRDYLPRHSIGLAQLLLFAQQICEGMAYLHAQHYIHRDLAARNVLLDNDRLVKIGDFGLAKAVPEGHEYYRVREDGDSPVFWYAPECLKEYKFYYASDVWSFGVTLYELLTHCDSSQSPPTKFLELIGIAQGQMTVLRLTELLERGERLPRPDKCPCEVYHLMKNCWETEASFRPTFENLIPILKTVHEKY

[1] = system: cytokine‐induced STAT6 phosphorylation; experiment: cytokine‐induced STAT6 phosphorylation in bronchial epithelial cell lines; type: cell-based; settings: data on file, Theravance Biopharma
JAK = experiment: cell‐based assays of JAK inhibition; settings: Homo sapiens, Epithelial cell, read-out: most potent half‐maximal JAK inhibition (IC50) in a cell‐based assay
[2] = human plasma protein binding; type: in vitro ADME
phase I part A = type: in vivo, human; settings: for TEAE Cough / TEAE Dizziness / TEAE Headache / TEAE related to nezulcitinib / Total participants with TEAEs: part A
How it was run: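 Healthy adults aged 18–50 (BMI 18–32 kg/m^2, FEV1 ≥80% predicted) in a double-blind, randomized, placebo-controlled single ascending dose study. Three cohorts of 8 (6 active, 2 placebo) got one nebulized dose of 1, 3 or 10 mg or placebo; a sentinel pair was dosed ≥24 h first. TEAEs were coded by MedDRA, with follow-up 1 week (±2 days) post-dose.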

phase I part B = type: in vivo, human
How it was run: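 Double-blind, randomized, placebo-controlled multiple ascending dose study in healthy adults aged 18–50 (FEV1 ≥80% predicted). Three cohorts of 10 (8 active, 2 placebo) got nebulized 1, 3 or 10 mg or placebo once daily for 7 days, staying in residence through day 9. Monitoring covered exams, vital signs, 12-lead ECGs, spirometry, clinical labs and MedDRA-coded TEAEs; follow-up came 1 week (±2 days) after the last dose.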

[3] = phase I part A plasma pharmacokinetics; type: in vivo, human; settings: for Tmax / AUC(0-t) / Cmax / Vd/F: human, plasma, inhaled or intranasal
How it was run: (§1)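 Healthy adults got a single nebulized dose (1, 3 or 10 mg). Blood and urine were sampled predose and over 72 h postdose. Plasma and urine PK parameters were estimated per participant and summarized as geometric mean (CV%). Urinary excretion was expressed as cumulative percentage of administered dose.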

[4] = phase I part A urine pharmacokinetics; type: in vivo, human; settings: geometric mean (CV%)
How it was run: as §1

[5] = phase I part B plasma pharmacokinetics; type: in vivo, human; settings: for DN AUCtau / DN Cmax,ss: dose normalized; for DN AUCtau / DN Cmax,ss / Ctrough,ss: geometric mean (geometric CV%); for AUC / Cmax / Tmax: human, inhaled; for AUC / Cmax / Tmax / Ctrough,ss: plasma
How it was run: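 Healthy adults got nebulized 1, 3 or 10 mg once daily for 7 days. Serial blood was drawn through 24 h after the day-1 dose and from predose through 48 h after the day-7 dose; troughs were drawn predose on days 3–6. Day-7 parameters, including dose-normalized values, were given as geometric mean (geometric CV%). Accumulation ratios were AUCtau/day-1 AUC0-24 and Cmax,ss/day-1 Cmax.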

[6] = type: physicochemical; settings: PARI eFlow nebulizer, dose range 0.1–10 mg
[7] = metabolism in dog lung S9 fractions; type: in vitro ADME; settings: dog lung S9 fortified with 3'‐phosphate‐5'‐phosphosulfate; data on file
[8] = metabolism in rat lung S9; type: in vitro ADME; settings: data on file
[9] = metabolism in human lung S9; type: in vitro ADME; settings: data on file
[10] = metabolite identification in rat hepatocytes; type: in vitro ADME
[11] = metabolite identification in dog hepatocytes; type: in vitro ADME
[12] = metabolite identification in human hepatocytes; type: in vitro ADME
elimination in the rat = type: in vivo; settings: preclinical data
COVID‐19 [13] = settings: in combination with remdesivir, patients with COVID‐19; cited from earlier work
COVID‐19 [14] = settings: phase III RUXCOVID study; cited from earlier work
[15] = all nezulcitinib doses, Total (n = 18)
[16] = single inhaled dose 1 mg (n = 6)
[17] = single inhaled dose 3 mg (n = 6)
[18] = single inhaled dose 10 mg (n = 6)
[19] = one participant, 10 mg, part B, by day 9, deemed not related to study drug
[20] = part B, 1 mg once daily for 7 days (n = 8)
[21] = part B, 3 mg once daily for 7 days (n = 8)
[22] = part B, 10 mg once daily for 7 days (n = 8)
[23] = part B, all nezulcitinib doses, Total (n = 24)

Sequence of JAK1 (P23458 875-1153 limits assumed): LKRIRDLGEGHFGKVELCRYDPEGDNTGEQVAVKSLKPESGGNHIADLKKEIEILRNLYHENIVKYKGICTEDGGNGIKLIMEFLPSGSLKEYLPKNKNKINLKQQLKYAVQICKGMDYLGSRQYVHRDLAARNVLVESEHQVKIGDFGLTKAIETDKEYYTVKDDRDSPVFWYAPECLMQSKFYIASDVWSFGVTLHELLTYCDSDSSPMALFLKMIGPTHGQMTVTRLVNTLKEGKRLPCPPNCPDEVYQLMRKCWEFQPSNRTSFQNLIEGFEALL
Sequence of JAK2 (O60674 849-1124 limits assumed): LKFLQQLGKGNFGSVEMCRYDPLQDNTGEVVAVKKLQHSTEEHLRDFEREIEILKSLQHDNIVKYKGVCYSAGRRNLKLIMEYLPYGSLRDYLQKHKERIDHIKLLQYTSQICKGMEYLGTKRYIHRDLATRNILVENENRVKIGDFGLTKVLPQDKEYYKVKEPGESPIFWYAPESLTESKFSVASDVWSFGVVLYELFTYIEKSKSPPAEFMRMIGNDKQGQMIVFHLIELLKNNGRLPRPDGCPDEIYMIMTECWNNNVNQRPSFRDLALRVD

## CCc1cc(O)ccc1-c1ccc2c(-c3nc4c([nH]3)CN(C(C)C)[C@H](C(=O)N3CC(N(C)C)C3)C4)n[nH]c2c1 [Nezulcitinib]
JAK1
  pKi: 10.30
JAK2
  pKi: 10.60
Tyk2
  pKi: 9.20
[1]
  inhibition of cytokine‐induced STAT6 phosphorylation: inhibits
JAK
  pIC50: 7.90
[2]
  fraction unbound: 0.019
Phase I part A; [15]
  TEAE Cough: 2 (11) n (%)
  TEAE Dizziness: 2 (11) n (%)
  TEAE Headache: 1 (6) n (%)
  TEAE related to nezulcitinib: 0 n (%)
  Total participants with TEAEs: 6 (33) n (%)
Phase I part A; [16]
  TEAE Cough: 1 (17) n (%)
  TEAE Dizziness: 1 (17) n (%)
  TEAE Headache: 1 (17) n (%)
  TEAE related to nezulcitinib: 0 n (%)
  Total participants with TEAEs: 4 (67) n (%)
Phase I part A; [17]
  TEAE Cough: 0 n (%)
  TEAE Dizziness: 0 n (%)
  TEAE Headache: 0 n (%)
  TEAE related to nezulcitinib: 0 n (%)
  Total participants with TEAEs: 0 n (%)
Phase I part A; [18]
  TEAE Cough: 1 (17) n (%)
  TEAE Dizziness: 1 (17) n (%)
  TEAE Headache: 0 n (%)
  TEAE related to nezulcitinib: 0 n (%)
  Total participants with TEAEs: 2 (33) n (%)
Phase I part A; single inhaled dose, healthy participants
  tolerability: generally well‐tolerated
Phase I part B; [19]
  alanine aminotransferase (ALT) elevation: 3.8 × ULN
  aspartate aminotransferase (AST) elevation: approximately 2.8 × ULN
Phase I part B; [20]
  Moderate or severe TEAEs: 0 n (%)
  TEAE Cough: 0 n (%)
  TEAE Dizziness: 1 (13) n (%)
  TEAE Headache: 1 (13) n (%)
  TEAE Lethargy: 1 (13) n (%)
  TEAE Medical device site reaction: 0 n (%)
  TEAE related to nezulcitinib: 0 n (%)
  Total participants with TEAEs: 4 (50) n (%)
Phase I part B; [21]
  Moderate or severe TEAEs: 0 n (%)
  TEAE Cough: 2 (25) n (%)
  TEAE Dizziness: 1 (13) n (%)
  TEAE Headache: 3 (38) n (%)
  TEAE Lethargy: 0 n (%)
  TEAE Medical device site reaction: 0 n (%)
  TEAE related to nezulcitinib: 0 n (%)
  Total participants with TEAEs: 3 (38) n (%)
Phase I part B; [22]
  Moderate or severe TEAEs: 2 (25) n (%)
  TEAE Cough: 3 (38) n (%)
  TEAE Dizziness: 1 (13) n (%)
  TEAE Headache: 0 n (%)
  TEAE Lethargy: 0 n (%)
  TEAE Medical device site reaction: 1 (13) n (%)
  TEAE related to nezulcitinib: 1 (13) n (%)
  Total participants with TEAEs: 6 (75) n (%)
Phase I part B; [23]
  TEAE Cough: 5 (21) n (%)
  TEAE Dizziness: 3 (13) n (%)
  TEAE Headache: 4 (17) n (%)
  TEAE Lethargy: 1 (4) n (%)
  TEAE Medical device site reaction: 1 (4) n (%)
  TEAE related to nezulcitinib: 1 (4) n (%)
  Total participants with TEAEs: 13 (54) n (%)
Phase I part B; parts A and B
  changes from baseline in vital sign and ECG assessments: No clinically significant changes
  severe or serious AEs: No severe or serious AEs
Phase I part B; single daily doses up to 10 mg for 7 days, healthy participants
  tolerability: generally well‐tolerated
[3]
  Tmax: ~1 h
[3]; 1 mg
  AUC(0-t): 18.7 ng·h/mL
  Cmax: 5.5 ng/mL
  Vd/F: 1390 L
[3]; 3 mg
  AUC(0-t): 45.2 ng·h/mL
  Cmax: 13.8 ng/mL
  Tmax: 1 h
  Vd/F: 2300 L
[3]; 10 mg
  AUC(0-t): 157 ng·h/mL
  Cmax: 47.3 ng/mL
  Tmax: 1 h
  Vd/F: 2200 L
[3]; part A, single dose 1, 3, 10 mg
  dose proportionality of plasma exposures (Cmax and AUC0‐t): increased proportionally
[4]; single inhaled dose 1 mg
  Cum%Dose (cumulative percentage of administered dose excreted): 0.97 (38.3) %
[4]; single inhaled dose 3 mg
  Cum%Dose (cumulative percentage of administered dose excreted): 0.72 (17.5) %
[4]; single inhaled dose 10 mg
  Cum%Dose (cumulative percentage of administered dose excreted): 0.84 (41.6) %
[5]; part B day 7, 1 mg once daily
  DN AUCtau: 21.0 (25.7) ng•h/ml/mg
  DN Cmax,ss: 5.6 (24.1) ng/ml/mg
  Ctrough,ss: 0.2 (29.5) ng/ml
[5]; part B day 7, 3 mg once daily
  DN AUCtau: 17.2 (32.5) ng•h/ml/mg
  DN Cmax,ss: 5.9 (42.6) ng/ml/mg
  Ctrough,ss: 0.3 (39.0) ng/ml
[5]; part B day 7, 10 mg once daily
  DN AUCtau: 17.8 (65.0) ng•h/ml/mg
  DN Cmax,ss: 5.0 (46.4) ng/ml/mg
  Ctrough,ss: 1.1 (83.6) ng/ml
[5]; 1 mg
  AUC: 21 ng·h/mL
  Cmax: 5.6 ng/mL
  Tmax: 1 h
[5]; 3 mg
  AUC: 51.6 ng·h/mL
  Cmax: 17.6 ng/mL
  Tmax: 1 h
[5]; 10 mg
  AUC: 178 ng·h/mL
  Cmax: 49.6 ng/mL
  Tmax: 1 h
[5]; part B, 7 days of once‐daily dosing 1, 3, 10 mg
  dose proportionality of plasma exposures (Cmax and AUC0–t): increased proportionally
[5]; part B, once‐daily dosing, from daily plasma trough concentrations
  time to steady‐state plasma concentrations: ≤ 4 days
[6]
  emitted fine particle dose, of the nominal dose: 40%
[7]
  metabolic stability in lung S9: extensive conversion to the sulfation product
[8]
  metabolic stability in lung S9: relatively stable
[9]
  metabolic stability in lung S9: relatively stable
[10]
  primary metabolite: sulfation product
[11]
  primary metabolite: sulfation product
[12]
  primary metabolite: an oxidation, methylation, and glucuronidation product
Elimination in the rat
  amount eliminated in the urine and bile as unchanged compound: minor amount

## CCS(=O)(=O)N1CC(CC#N)(n2cc(-c3ncnc4[nH]ccc34)cn2)C1 [baricitinib]
COVID‐19 [13]
  recovery time: significantly shortened recovery time

## N#CC[C@H](C1CCCC1)n1cc(-c2ncnc3[nH]ccc23)cn1 [ruxolitinib]
COVID‐19 [14]
  primary end point: did not meet its primary end point

— PMC8444931 (Clinical and Translational Science, 2021)
